From ChEMBL document CHEMBL3526126, “Amide hydrolysis of a novel chemical series of microsomal prostaglandin E synthase-1 inhibitors induces kidney toxicity in the rat” (Drug Metab Dispos, 2013)
One block for each molecule: values may come before it.

Key:
Rattus norvegicus [1] = test: Toxicity in Wistar Hannover rat kidney assessed as crystals in urine at 76 to 230 umol/kg, po qd administered for 7 days measured on day 7 by hematoxylin/eosin staining-based light microscopic analysis; format: organism-based; conditions: in vivo, 168 h
Rattus norvegicus [2] = test: Toxicity in Wistar Hannover rat kidney assessed as increase in plasma urea level at >= 500 to 1000 umol/kg, po qd administered for 7 days measured on day 7; format: organism-based; conditions: in vivo, 168 h
How it was run: (§1)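 Wistar Hannover rats, about 8 weeks old, were acclimatized about 2 weeks and randomized by body weight. Dosing was by oral gavage (10 ml/kg) once daily for 7 days, with vehicle controls. At the end of dosing, plasma (lithium heparin) was taken from the orbital plexus under isoflurane/oxygen anaesthesia, and urea and creatinine were measured.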

[3] = Cmax in Sprague-Dawley rat at 200 umol/kg, po qd administered for 7 days measured on day 7; format: ADME, organism-based; design: dose 200 umol/kg, route oral; conditions: in vivo
How it was run: (§2)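 Toxicity study 2: 2 female satellite rats per dose group. Dosing was once daily by oral gavage (10 ml/kg) for 7 days. Tail-vein EDTA blood was taken at 2, 4, 6, 7 and 24 h on day 1 and on day 7, then chilled and centrifuged to plasma. Parent and M1 were quantified by LC-MS/MS, with M1 measured in negative electrospray mode.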

[4] = AUC (0 to 24 hrs) in Wistar Hannover rat at 200 umol/kg, po qd measured on day 1; conditions: plasma
[5] = Cmax in Sprague-Dawley rat at 70 umol/kg, po qd administered for 7 days measured on day 7; format: ADME, organism-based; design: dose 70 umol/kg, route oral; conditions: in vivo; how it was run: as §2
[6] = Cmax in Wistar Hannover rat at 70 umol/kg, po qd measured on day 1; conditions: in vivo
[7] = Cmax in Wistar Hannover rat at 200 umol/kg, po qd measured on day 1; conditions: in vivo
Rattus norvegicus [8] = test: Toxicity in Wistar Hannover rat kidney assessed as pathophysiological changes at 70 to 500 umol/kg, po qd administered for 7 days measured on day 7; conditions: in vivo, 168 h
[9] = AUC (0 to 24 hrs) in Sprague-Dawley rat at 200 umol/kg, po qd administered for 7 days measured on day 7; format: ADME, organism-based; design: dose 200 umol/kg, time < 24 hr, route oral; conditions: plasma; how it was run: as §2
[10] = AUC (0 to 24 hrs) in Sprague-Dawley rat at 70 umol/kg, po qd administered for 7 days measured on day 7; format: ADME, organism-based; design: time < 24 hr, dose 70 umol/kg, route oral; conditions: plasma; how it was run: as §2
[11] = Drug metabolism in Sprague-Dawley rat hepatocytes assessed as amide hydrolysis at 1 to 10 uM by LC-MS analysis; format: ADME, cell-based, Hepatocyte
How it was run: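 Hepatocytes at 1 × 10^6 cells/ml in William's medium incubated at 37°C with gentle shaking under 5% CO2. Substrate was at […]. Metabolites were analysed by LC-MS.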

Rattus norvegicus [12] = test: Toxicity in Wistar Hannover rat kidney assessed as increase in plasma creatinine level at >= 500 to 1000 umol/kg, po qd administered for 7 days measured on day 7; format: organism-based; conditions: in vivo, 168 h; how it was run: as §1
[13] = AUC (0 to 24 hrs) in Wistar Hannover rat at 70 umol/kg, po qd measured on day 1; conditions: plasma
Prostaglandin E synthase = target: T1, Prostaglandin E synthase (Homo sapiens, UniProt O14684); test: Inhibition of human mPGES-1 by whole blood assay
T1 sequence (O14684 whole entry): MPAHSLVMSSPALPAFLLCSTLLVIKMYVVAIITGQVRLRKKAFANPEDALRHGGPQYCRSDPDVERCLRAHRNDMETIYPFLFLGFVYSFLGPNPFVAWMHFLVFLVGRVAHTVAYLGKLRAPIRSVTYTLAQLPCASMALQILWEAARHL

Rattus norvegicus [14] = test: Toxicity in Wistar Hannover rat kidney assessed as crystals in urine at 500 umol/kg, po qd administered for 7 days measured on day 7; format: organism-based; conditions: in vivo, 168 h
[15] = Cmax in Wistar Hannover rat at 170 umol/kg, po qd measured on day 1; conditions: in vivo
[16] = AUC (0 to 24 hrs) in Wistar Hannover rat at 500 umol/kg, po qd measured on day 1; conditions: plasma
[17] = AUC (0 to 24 hrs) in Sprague-Dawley rat at 500 umol/kg, po qd administered for 7 days measured on day 7; format: ADME, organism-based; design: dose 500 umol/kg, time < 24 hr, route oral; conditions: plasma; how it was run: as §2
[18] = AUC (0 to 24 hrs) in Sprague-Dawley rat at 170 umol/kg, po qd administered for 7 days measured on day 7; format: ADME, organism-based; design: time < 24 hr, dose 170 umol/kg, route oral; conditions: plasma; how it was run: as §2
[19] = Cmax in Wistar Hannover rat at 500 umol/kg, po qd measured on day 1; conditions: in vivo
[20] = Cmax in Sprague-Dawley rat at 500 umol/kg, po qd administered for 7 days measured on day 7; format: ADME, organism-based; design: dose 500 umol/kg, route oral; conditions: in vivo; how it was run: as §2
[21] = Cmax in Sprague-Dawley rat at 170 umol/kg, po qd administered for 7 days measured on day 7; format: ADME, organism-based; design: dose 170 umol/kg, route oral; conditions: in vivo; how it was run: as §2
[22] = AUC (0 to 24 hrs) in Wistar Hannover rat at 170 umol/kg, po qd measured on day 1; conditions: plasma
Hepatocyte [23] = test: Drug level in Sprague-Dawley rat hepatocytes treated with AZ'7847 at 1 to 10 uM by LC-MS analysis; format: ADME, cell-based
How it was run: (§3)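 Metabolic profiling in rat hepatocytes at 1 × 10^6 cells/ml in William's medium, shaken gently at 37°C under 5% CO2. Substrate was tested at two concentrations (1 and 10). For radio detection, a 14C-labelled substrate was separated on an Atlantis T3 column (1 ml/min) with a 1:20 split to the MS and a flow scintillation monitor.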

Hepatocyte [24] = test: Drug level in Sprague-Dawley rat hepatocytes treated with AZ'7847 at 1 to 10 uM by radio monitoring method; format: ADME, cell-based; how it was run: as §3
Rattus norvegicus [25] = test: Drug level in Wistar Hannover rat treated with [14C]-AZ'7847 at 500 umol/kg, po qd administered for 7 days measured on day 7 by radio monitoring method; format: ADME, organism-based; conditions: in vivo, 168 h

- Cmax [3]: 110 µM
- AUC(0-t) at 24 h [4]: 970 µM·h
- Cmax [5]: 50 µM
- Cmax [6]: 50 µM
- Cmax [7]: 90 µM
- AUC at 24 h [9]: 1070 µM·h
- AUC at 24 h [10]: 550 µM·h
- Drug metabolism [11]: metabolite_not_detected
- AUC(0-t) at 24 h [13]: 610 µM·h
Structure (SMILES): COc1cc(C(=O)NS(=O)(=O)c2ccccc2S(N)(=O)=O)ccc1C#CC1CC1
- Activity (Rattus norvegicus [1]): Non-toxic
- Activity (Rattus norvegicus [2]): Non-toxic
- Activity (Rattus norvegicus [8]): Non-toxic
- Activity (Rattus norvegicus [12]): Non-toxic

- IC50 (Prostaglandin E synthase): > 2000 nM
- Cmax [15]: 170 µM
- Drug metabolism [11]: metabolite_not_detected
- AUC(0-t) at 24 h [16]: 3410 µM·h
- AUC at 24 h [17]: 3010 µM·h
- AUC at 24 h [18]: 1600 µM·h
- Cmax [19]: 300 µM
- Cmax [20]: 320 µM
- Cmax [21]: 190 µM
- AUC(0-t) at 24 h [22]: 1260 µM·h
Structure (SMILES): CC(C)C#Cc1ccc(C(=O)NS(=O)(=O)c2ccccc2S(N)(=O)=O)cc1OCCC(F)(F)F
- Activity (Rattus norvegicus [2]): Non-toxic
- Activity (Rattus norvegicus [14]): Toxic
- Activity (Rattus norvegicus [8]): Non-toxic
- Activity (Rattus norvegicus [12]): Non-toxic

- Drug metabolism (Hepatocyte [23]): metabolite_detected
- Drug metabolism (Hepatocyte [24]): metabolite_detected
- Drug metabolism (Rattus norvegicus [25]): metabolite_detected
Structure (SMILES): O=[14C](O)c1ccc(C#Cc2ccccc2)cc1
